The entries come from a sample that favours hits as a whole.
IDH1 R132H inh = inhibitors of IDH1 R132H reductase, primary screen, biochemical, plate reader, single point. 70,000 compounds, 0.18% hits. inhibition, % at 10 µM. AID 624101, 2012. diaphorase/resazurin fluorescence, 60 min; in the data active = inhibition above about 34%;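 note: 0% = DMSO and 100% = no enzyme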
GASC1 inh = inhibitors of GASC-1 (KDM4C) histone demethylase, primary screen, biochemical, single concentration HTS. GST-KDM4C 2-372, H3K9me3 peptide, LANCE TR-FRET. inhibition, % at 12.5 µM. 96,000 compounds, 0.15% hits. AID 720574, 2013;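 active = mean replicate inhibition above about 25%, with at least 55% of replicates also reaching it, limit read from the data, passing the limit was not always enough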
Target sequence (Q9H3R0 2-372 limits assumed): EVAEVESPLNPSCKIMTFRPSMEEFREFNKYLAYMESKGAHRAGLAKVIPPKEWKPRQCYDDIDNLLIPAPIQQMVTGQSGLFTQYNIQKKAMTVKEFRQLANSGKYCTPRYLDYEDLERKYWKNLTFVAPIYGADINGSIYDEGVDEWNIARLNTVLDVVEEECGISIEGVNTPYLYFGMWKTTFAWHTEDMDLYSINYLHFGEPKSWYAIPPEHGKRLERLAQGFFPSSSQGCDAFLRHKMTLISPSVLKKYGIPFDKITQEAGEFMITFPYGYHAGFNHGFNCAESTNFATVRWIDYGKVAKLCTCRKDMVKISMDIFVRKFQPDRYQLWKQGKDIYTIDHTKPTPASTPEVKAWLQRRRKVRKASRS
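reagent = H3K9me3 peptide substrate, Fe(II), 2-oxoglutarate | system = GST-tagged GASC-1 (JMJD2C) catalytic fragment, aa 2-372 | amount = enzyme final amount 10 nM | read-out = Fall in 671/618 emission ratio as inhibition | medium = HEPES buffer, pH 7.5, plus ascorbate | schedule = 30 min reaction, 60 min detection, RT | measured by = LANCE TR-FRET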
T cruzi growth-1 = T. cruzi intracellular proliferation inhibitors, primary screen, cell-based, beta-gal Tulahuen parasites, NIH3T3 host, luminescence | T. cruzi beta-gal in NIH3T3, GalScreen luminescence, 90 h | inhibition, % at 8.34 µM | 77,000 compounds, 5.9% hits | AID 624255, 2012;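 active = mean inhibition above about 93%, with at least 55% of replicates each passing it, limit read from the data, passing the limit was not always enough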
T cruzi growth-2 = T. cruzi intracellular proliferation inhibitors, confirmation, cell-based, NIH3T3 host, beta-gal parasite, luminescence, cherry-pick | T. cruzi beta-gal in NIH3T3, GalScreen luminescence, 90 h | inhibition, % at 8.35 µM | 5,600 compounds, 72% hits | shares compounds with T cruzi growth-1;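 active = mean replicate inhibition above about 95% and at least 55% of replicates individually reaching it, limit read from the data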
T cruzi growth-3 = inhibitors of intracellular T. cruzi replication, confirmation, NIH3T3 host cells, beta-gal parasites, cherry-pick, set 2; shares compounds with T cruzi growth-1; T. cruzi beta-gal in NIH3T3, GalScreen luminescence, 90 h; inhibition, % at 2.09 µM; 5,600 compounds, 21% hits;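 active = mean inhibition above about 95%, with at least 55% of replicates also reaching it, limit read from the data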;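 note: plate controls were neutral control median for no effect and positive control median for full effect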
3T3 cytotox = cytotoxicity in mouse NIH/3T3 fibroblasts, confirmation, cytotoxicity control for T. cruzi proliferation inhibitor project, cell-based, cherry-pick, single point; shares compounds with T cruzi growth-1; NIH/3T3 viability, CellTiter-Glo ATP luminescence, 90 h; cytotoxicity (signal decrease), % at 8.35 µM; 5,600 compounds, 14% hits; AID 651742, 2012;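 active = mean signal decrease across replicates above about 35% based on untreated-well scatter, with enough replicates individually passing, limit read from the data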;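 note: 0% = median of neutral control wells and 100% = median of positive control wells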
NIH3T3 tox 2 = NIH/3T3 fibroblast cytotoxicity, confirmation, cytotoxicity control, cell-based, cherry-pick, single point, set 2; NIH/3T3 viability, CellTiter-Glo ATP luminescence, 90 h; 5,600 compounds, 56% hits; inhibition, % at 24.9 µM; shares compounds with T cruzi growth-1;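 active = mean loss of cell viability signal at or above a set limit, and enough replicates individually reaching it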;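 note: 0% = median of neutral control wells and 100% = median of positive control wells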
Numbers without * were called inactive; ? = inconclusive; / = no result given.

SMILES | IDH1 R132H inh | GASC1 inh | T cruzi growth-1 | T cruzi growth-2 | T cruzi growth-3 | 3T3 cytotox | NIH3T3 tox 2
C[C@@H]1CCCCO[C@H](CN(C)C(=O)C2CCCCC2)[C@H](C)CN([C@H](C)CO)C(=O)c2cc(NS(=O)(=O)c3ccc(Cl)cc3)ccc2O1 | / | -1 | ? | 105* | 74 | -7 | 52*
C[C@H](CO)N1C[C@H](C)[C@@H](CN(C)Cc2ccc(C(F)(F)F)cc2)Oc2ccc(NS(=O)(=O)c3ccc(Cl)cc3)cc2C1=O | / | 5 | 64 | / | / | / | /
CN(C)C(=O)c1cccc(-c2ccccc2[C@H]2[C@@H](CO)N(C(=O)C3CCCC3)[C@H]2C#N)c1 | / | -1 | / | / | / | / | /
CCn1c(SCC(=O)N2c3ccccc3Sc3ccccc32)nnc1-c1cccc(Cl)c1 | 0 | / | / | / | / | / | /
CCc1cccc(CC)c1NC(=O)Cn1cnc2ccccc2c1=O | -1 | / | / | / | / | / | /
CN(C)c1ccc2c(c1)[C@H]1C[C@@H](CC(=O)NCc3ccc(Oc4ccccc4)cc3)O[C@@H](CO)[C@H]1O2 | -2 | 3 | 108* | 48 | 22 | 3 | 17
CNC(=O)C[C@H]1CC[C@@H]2[C@@H](COc3ccc(NC(=O)c4ccc5c(c4)OCO5)cc3C(=O)N2C)O1 | / | 0 | 108* | -32 | -8 | -14 | -5
OC[C@@H]1Nc2ccc(-c3cccc(F)c3)cc2[C@@H]2[C@H]1CCN2Cc1ccncc1 | / | 5 | / | / | / | / | /
COc1cc2c(Cc3ccc(OC)c(OC)c3)nccc2cc1O | -1 | / | / | / | / | / | /
CO[C@H]1CN(C)C(=O)c2cc(NC(=O)C3CC3)ccc2OC[C@H](C)N(Cc2cc(F)ccc2F)C[C@H]1C | 0 | -3 | 95 | / | / | / | /
Cn1c(SCC(=O)NCCO)nc2ccccc2c1=O | 3 | / | / | / | / | / | /
CC(=O)c1cccc(NC(=O)Cc2ccccc2[N+](=O)[O-])c1 | 1 | / | / | / | / | / | /
CNC[C@H]1Oc2ncc(C#CCC3CCCC3)cc2C(=O)N([C@H](C)CO)C[C@H]1C | 0 | -1 | ? | 108* | 92 | 11 | 106*
O=C(C[C@H]1C[C@H]2c3cc(NS(=O)(=O)c4ccc(F)cc4)ccc3O[C@H]2[C@H](CO)O1)NCc1ccccc1 | 0 | -4 | -31 | / | / | / | /
CCn1c(=O)c2c3c(sc2n2c(SCC(=O)Nc4ccc(Cl)cc4)nnc12)CCCC3 | 0 | / | / | / | / | / | /
C[C@H]1CN([C@@H](C)CO)C(=O)c2cccc(NC(=O)Nc3ccc(C(F)(F)F)cc3)c2O[C@H]1CN(C)Cc1ccc(Cl)c(Cl)c1 | / | -2 | ? | 98* | 105* | 13 | 103*
COCC(=O)N(C)C[C@@H]1Oc2ncc(C#Cc3ccccc3)cc2C(=O)N([C@H](C)CO)C[C@@H]1C | 0 | -1 | -68 | / | / | / | /
Cc1ccc(S(=O)(=O)N(C)C[C@@H]2OCCCC[C@@H](C)Oc3ccc(NS(=O)(=O)c4ccc(Cl)cc4)cc3C(=O)N([C@H](C)CO)C[C@@H]2C)cc1 | 3 | -2 | 74 | / | / | / | /
CCn1c(SCC(=O)Nc2cccc(OC)c2)nc2scc(-c3ccccc3)c2c1=O | 1 | / | / | / | / | / | /
Cc1ccc(S(=O)(=O)N(C)C[C@H]2OCCCC[C@H](C)Oc3ccc(NC(=O)Nc4ccc(F)cc4)cc3C(=O)N([C@@H](C)CO)C[C@H]2C)cc1 | / | -1 | 59 | / | / | / | /
CN(C)c1ccc2c(c1)[C@H]1C[C@@H](CC(=O)NCc3ccc(Oc4ccccc4)cc3)O[C@H](CO)[C@H]1O2 | / | 8 | / | / | / | / | /
C[C@H](CO)N1C[C@H](C)[C@H](CN(C)S(=O)(=O)c2ccc(F)cc2)OCCCC[C@H](C)Oc2ccc(NS(=O)(=O)c3ccc(F)cc3)cc2C1=O | / | 1 | 119* | 103* | 91 | 8 | -15
COc1ccccc1NC(=O)N1CCCCN2[C@H](CO)[C@H](c3ccc(-c4cccc(C)c4)cc3)[C@@H]2C1 | / | -1 | ? | 107* | 103* | 5 | ?
C[C@H]1CN([C@@H](C)CO)C(=O)Cc2cc(NC(=O)Cc3ccccc3)ccc2O[C@@H]1CN(C)Cc1ccc(-c2ccccc2)cc1 | 0 | 1 | 107* | 113* | 75 | 8 | 73*
C[C@@H]1CN([C@H](C)CO)S(=O)(=O)c2ccc(/C=C/c3ccccc3)cc2O[C@@H]1CN(C)C(=O)Nc1cccc(F)c1 | -3 | -2 | 124* | 101* | 108* | 22 | 30
SMILES | IDH1 R132H inh | GASC1 inh | T cruzi growth-1 | T cruzi growth-2 | T cruzi growth-3 | 3T3 cytotox | NIH3T3 tox 2
O=C(C(NS(=O)(=O)c1cccc2nsnc12)c1ccccc1)N1CCc2ccccc21 (stereo unspecified) | 0 | / | / | / | / | / | /
C[C@@H]1CN([C@H](C)CO)C(=O)c2cc(N(C)C)ccc2O[C@@H](C)CCCCO[C@@H]1CN(C)C(=O)C1CCCCC1 | -3 | 2 | 70 | / | / | / | /
CC(=O)N(C)C[C@@H]1Oc2cc(C#CC3CCCC3)ccc2S(=O)(=O)N([C@@H](C)CO)C[C@@H]1C | / | 0 | 88 | / | / | / | /
COc1cccc(S(=O)(=O)N2C[C@@H](O)COC[C@@H]3O[C@@H](CC(=O)N4CCOCC4)CC[C@H]32)c1 | / | 1 | 8 | / | / | / | /
O=C(c1ccncc1)N1CCCCN2[C@H](C1)[C@@H](c1ccc(-c3ccccc3)cc1)[C@@H]2CO | / | -1 | 9 | / | / | / | /
CCc1cnc(N2[C@H](C#N)[C@@H](c3ccc(C#Cc4ccccc4F)cc3)[C@@H]2CO)s1 | / | -1 | 100* | 100* | 107* | -25 | 85*
Cc1ccccc1S(=O)(=O)N1CCCCN2[C@H](CO)[C@H](c3ccc(-c4cccnc4)cc3)[C@H]2C1 | / | 1 | 100* | 108* | 80 | 29 | 80*
C[C@H](CO)N1C[C@H](C)[C@H](CN(C)Cc2ccc(F)cc2)Oc2cc(C#Cc3ccccn3)ccc2S1(=O)=O | -11 | -6 | 124* | 109* | 93 | -28 | 9
CNC[C@H]1Oc2cc(C#Cc3ccncc3)ccc2S(=O)(=O)N([C@H](C)CO)C[C@H]1C | / | 2 | / | / | / | / | /
O=C(O)COc1ccc(S(=O)(=O)NC2CCCCC2)cc1Cl | 0 | / | / | / | / | / | /
O=C(CSc1nnc(-c2cccnc2)n1C1CCCCC1)Nc1ccc(Cl)cc1 | 0 | / | / | / | / | / | /
C[C@@H]1CN([C@@H](C)CO)C(=O)Cc2cc(NC(=O)CCN3CCOCC3)ccc2O[C@@H]1CN(C)Cc1ccc(C(F)(F)F)cc1 | 3 | 1 | 12 | / | / | / | /
